Efa HMGR inh: E. faecalis class II HMG-CoA reductase inhibition | purified E. faecalis HMGR, NADPH absorbance 340 nm kinetic | inhibition, % at 10 µM | 0.41% of 190,000 active;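 active = inhibition above a set limit, the median over all tested compounds plus 3 SD, cut at about 9.5% in these data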;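 also: enzyme runs in reverse so mevalonate oxidation gives rising NADPH absorbance; 0% = complete reaction with DMSO and 100% = background rate lacking mevalonate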
ABCG2 inh: human ABCG2 inhibition, ABCB1 as counter-screen | Q9UNQ0 | 0.1% of 190,000 active | IgMXP3 cells, JC-1 efflux, flow cytometry | inhibition, % at 6.6 µM;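 active = inhibition above 80%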;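 also: 0% = DMSO and 100% = nicardipine control wells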
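System: two drug-resistant human cell lines, ABCG2 and ABCB1; controls: nicardipine high and DMSO low controls; times: 10 min exposure at 25 °C with rotation, no wash; detection: flow cytometry of retained JC-1 fluorescence; read-out basis: percent efflux inhibition, scaled nicardipine 100% to DMSO 0%; doses: one concentration, 6.6 µM final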
Diaph act CS: counter-screen for diaphorase-based assays: diaphorase activators and chemical reducers; activation factor at 20 µM; Diaphorase/resazurin coupled assay, resorufin fluorescence, 16 min; hits give high values; 1 = vehicle wells, 0 = NADH-free wells; 0.005% of 190,000 active;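 active = diaphorase activity raised at least twofold by the compound at 20 µM; inactive = activation factor below 2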
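Material: bacterial diaphorase enzyme (C. kluyveri); amount: enzyme 0.07 U/mL final; reagent: NADH substrate 0.114 mM plus resazurin dye 0.1 mM, final; doses: single compound dose of 20 µM, 1% DMSO final; timing: 16 min enzyme reaction, ambient temperature; measured by: fluorescence of resorufin, 544 nm excitation, 590 nm emission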
Diaph inh CS: inhibits diaphorase or chemically oxidizes, flagging diaphorase assay artifacts. inhibition, % at 20 µM. 0.69% of 190,000 active. AID 1217. diaphorase resazurin-to-resorufin fluorescence, NADH, 16 min; bacterial (C. kluyveri) enzyme, not human;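 active = primary screen inhibition at 20 µM above a set limit, cut at about 50% in these data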;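 also: plate controls were DMSO with full reaction for no effect and wells lacking NADH for full effect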
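Assay system: diaphorase enzyme from Clostridium kluyveri. Quantity: enzyme working solution with 0.14 U/mL diaphorase. Schedule: reaction incubation of 16 min at room temperature. Technique: resorufin fluorescence, excitation 544 nm, emission 590 nm. Controls: No-NADH positive control and DMSO neutral control.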
ABCB1 inh: blocks JC-1 efflux by human ABCB1 transporter; P08183; CCRF-Adr cells, flow cytometry; inhibition, % at 6.6 µM; 0.067% of 190,000 active; AID 1326; in the data active = inhibition above about 40%;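 also: 0% = vehicle and 100% = reference inhibitor; higher value means more JC-1 retained so stronger ABCB1 efflux block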
Target sequence (P08183 whole entry, looked up): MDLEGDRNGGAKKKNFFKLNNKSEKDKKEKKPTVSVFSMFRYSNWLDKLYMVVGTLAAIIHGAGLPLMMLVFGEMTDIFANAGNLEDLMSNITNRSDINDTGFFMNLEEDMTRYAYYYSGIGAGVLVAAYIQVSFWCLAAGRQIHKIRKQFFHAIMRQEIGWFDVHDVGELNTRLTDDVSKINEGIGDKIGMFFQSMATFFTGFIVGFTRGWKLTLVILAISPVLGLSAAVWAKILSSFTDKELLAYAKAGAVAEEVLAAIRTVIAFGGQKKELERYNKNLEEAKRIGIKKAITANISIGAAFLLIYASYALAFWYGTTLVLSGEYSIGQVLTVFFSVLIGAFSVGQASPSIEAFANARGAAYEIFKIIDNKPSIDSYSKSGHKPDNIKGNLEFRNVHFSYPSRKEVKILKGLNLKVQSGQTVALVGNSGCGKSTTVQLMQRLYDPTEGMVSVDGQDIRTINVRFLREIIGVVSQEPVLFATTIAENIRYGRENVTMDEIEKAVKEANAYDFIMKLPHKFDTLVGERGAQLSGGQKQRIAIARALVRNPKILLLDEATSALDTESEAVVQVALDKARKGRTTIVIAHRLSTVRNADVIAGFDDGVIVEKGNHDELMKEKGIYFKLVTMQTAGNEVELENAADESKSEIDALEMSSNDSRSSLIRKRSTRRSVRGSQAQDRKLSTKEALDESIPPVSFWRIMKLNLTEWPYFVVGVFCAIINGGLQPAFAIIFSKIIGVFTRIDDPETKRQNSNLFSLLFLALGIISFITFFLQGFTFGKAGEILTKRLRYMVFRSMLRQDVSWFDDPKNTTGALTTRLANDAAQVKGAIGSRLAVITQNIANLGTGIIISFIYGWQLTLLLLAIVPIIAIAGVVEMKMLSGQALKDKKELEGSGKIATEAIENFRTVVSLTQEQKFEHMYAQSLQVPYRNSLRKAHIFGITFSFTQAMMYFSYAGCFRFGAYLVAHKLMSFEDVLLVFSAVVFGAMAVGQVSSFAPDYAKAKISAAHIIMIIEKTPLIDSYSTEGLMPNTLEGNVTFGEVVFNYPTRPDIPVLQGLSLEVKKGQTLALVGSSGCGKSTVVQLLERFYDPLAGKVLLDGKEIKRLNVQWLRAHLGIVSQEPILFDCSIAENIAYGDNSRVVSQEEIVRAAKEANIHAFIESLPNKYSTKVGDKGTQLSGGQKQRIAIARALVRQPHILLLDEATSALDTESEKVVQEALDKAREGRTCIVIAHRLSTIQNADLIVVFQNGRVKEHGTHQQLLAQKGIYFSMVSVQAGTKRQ
p47phox inh: p47phox (human) inhibition; P14598; p47phox/p22phox peptide binding, fluorescence polarization, 2 h; inhibition, % at 24.7 µM; 0.53% of 220,000 active; AID 1274;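 active = inhibition above about 30%, limit read from the data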;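 also: 0% = p47phox with labelled peptide and 100% = labelled peptide alone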
An asterisk follows results filed as active; . = no result given. An excerpt weighted towards active compounds, which were near 1.6% of everything screened.

SMILES	Efa HMGR inh	ABCG2 inh	Diaph act CS	Diaph inh CS	ABCB1 inh	p47phox inh
CCOC(=O)c1c(C)nc2ccccc2c1-c1ccccc1	-1	20	0.9	5	1	-15
COc1cc(/C=N/NC(=O)COc2c(C)cc([N+](=O)[O-])cc2C)ccc1OC(=O)c1ccccc1	11*	10	0.8	17	0	-47
CC(=O)Nc1ccc2c(c1)OCO2	0	1	1	1	0	-9
Cn1c(SC/C=C/c2ccccc2)nnc1-c1cnccn1	-2	4	0.9	13	1	-4
COc1ccc(C(=O)NCCOc2cccc(OC)c2)cc1	-1	1	0.3	68*	0	3
COC(=O)Nc1cccn(Cc2c(Cl)cccc2Cl)c1=O	2	1	0.5	51*	0	-13
COc1ccc(-n2nc3cc(C)c(NC(C)=O)cc3n2)cc1	-4	0	1	-3	0	3
CC(C(=O)N1CCN(C)CC1)N1C(=O)c2ccccc2C1=O (stereo unspecified)	-4	4	1	2	0	-5
CC(O)C(=O)N/N=C/c1ccccc1C(=O)O (stereo unspecified)	13*	1	0.9	11	0	-4
COc1ccc(Nc2cc(C)nc(N)n2)cc1	.	.	.	.	.	0
CNc1oc(Cc2ccccc2)nc1S(=O)(=O)c1ccc(Cl)cc1	-1	5	0.5	54*	1	-7
COc1ccc(-n2nc(C(=O)Nc3nc4ccc(OC)cc4s3)c3ccccc3c2=O)cc1	6	6	0.8	16	1	38*
O=C(NCCN1CCOCC1)c1csc2c1CCCC2	2	0	0.9	11	0	71*
Cn1c(=O)n(C)c2cc(S(=O)(=O)Nc3ccccc3)ccc21	-4	1	0.8	19	0	2
CCOC(=O)N/N=C\c1ccc([N+](=O)[O-])s1	11*	4	1	4	1	1
O=C(O)CCCNc1cc(N2CCC3(CC2)OCCO3)c2noc3c2c1C(=O)c1ccccc1-3	-5	-8	0.5	50*	0	29
CCOC(=O)CN1C(=O)N[C@H](c2ccc(Br)cc2)C(C(C)=O)=C1C	-1	4	0.9	9	1	1
COc1cccc(N(C(=O)Cn2nnc(-c3cccs3)n2)C(C(=O)NC2CCCCC2)c2ccncc2)c1 (stereo unspecified)	-3	4	0.9	10	1	46*
Cc1ccc(-c2nnc(SCC(=O)Nc3ccccc3F)o2)cc1	1	2	0.8	17	0	-19
CC(C)NC(=O)CSc1nc2ccccc2n1CC(=O)N(C(C)C)C(C)C	23*	2	1.1	-6	1	-9
FC(F)(F)c1ccc(N2CCOCC2)c(NC2=NCCCCC2)c1	-11	1	0.9	8	0	9
Cn1c(COc2cccc3ccccc23)nnc1SCC(=O)OC1CCCCC1	.	.	.	.	.	-8
CCOC(=O)/C(C)=C1\NC(C)(C)Cc2ccccc21	.	0	0.8	18	0	62*
CCCCCCCC[n+]1cccc(C(=O)N(CC)CC)c1	-9	12	0.8	20	0	0
O=[N+]([O-])c1cc([N+](=O)[O-])c2cccnc2c1Oc1ccccc1O	0	0	0.4	60*	0	12
SMILES	Efa HMGR inh	ABCG2 inh	Diaph act CS	Diaph inh CS	ABCB1 inh	p47phox inh
COc1cc(C2NC(=S)NC(c3ccccc3)=C2C(C)=O)cc(Cl)c1OCC(=O)O (stereo unspecified)	-3	3	1	-3	0	-21
CCOC(=O)c1c(C)[nH]c(C(=O)COC(=O)C(C)Oc2ccc(Cl)cc2Cl)c1C (stereo unspecified)	-1	9	0.8	24	1	-21
Cc1cc([N+](=O)[O-])ccc1-c1ccc(C2Nc3ccccc3C(=O)N2O)o1 (stereo unspecified)	-3	7	0.3	68*	1	2
Cc1ccc(C)c(N(C(=O)Cn2nnc(-c3cccs3)n2)C(C(=O)NC2CCCC2)c2ccncc2)c1 (stereo unspecified)	-1	1	1	-3	0	0
CN(C)CCn1c(=S)[nH]c2ccccc2c1=O	1	4	1	-5	1	-3
N#CCC(=O)Nc1sc2c(c1C(N)=O)CCCC2	7	-2	0.9	7	-2	-4
CCc1ccc(NC(=O)C(=O)NCC(O)c2ccccc2)cc1 (stereo unspecified)	1	3	1	-2	1	-6
CCCCC1OC2(C)OC(=N)C1(C#N)C(C#N)(C#N)C2c1ccccc1 (stereo unspecified)	1	-2	0.4	58*	0	-31
O=C(c1cccs1)N(c1ccc(F)cc1)C1C=CS(=O)(=O)C1 (stereo unspecified)	17*	0	0.9	9	0	-2
Cc1ccc(C2=NC(=O)/C(=C/c3cc(O)c(O)c(Br)c3)S2)cc1	9	-10	0.2	81*	-5	-51
COc1cc(Nc2c3c(nc4ccccc24)CCCC3)cc(OC)c1OC	-5	2	1	-4	1	-22
CC(/C=C/c1ccco1)=N\NC(=O)CNc1ccc2ccccc2c1	-4	4	0.4	56*	0	-12
O=C(O)CC(=O)Nc1ccccc1C(=O)O	-3	7	1	5	3	-12
CC(C)OCCCNC(=O)C(C)Oc1ccccc1 (stereo unspecified)	-1	1	0.8	17	0	-9
CCCCN(Cc1ccco1)C(=O)c1cc2c(=O)[nH]c3ccc(C)cc3c2s1	-10	4	0.4	57*	2	-23
Cc1ccc(S(=O)(=O)O/N=C2\CCCc3ccccc32)cc1	-9	1	0.7	32	0	46*
COc1ccc(Cl)cc1C(=O)O/N=C(\N)c1ccncc1	.	.	.	.	.	-12
CCN(CC(=O)NCCc1ccccc1)S(=O)(=O)c1ccc(Br)cc1	-4	7	1	-2	2	-3
COc1ccc(NS(=O)(=O)c2cc(NC(=O)c3cccs3)ccc2N2CCOCC2)cc1	2	9	0.8	16	5	-6
Cc1ccsc1/C=C1\SC(=S)N(CC2CCCO2)C1=O (stereo unspecified)	-1	-1	0.9	8	0	-3
Cc1cc(C)nc(SCCn2c(N3CCOCC3)nc3c2c(=O)[nH]c(=O)n3C)n1	12*	2	0.9	7	0	-6
NS(=O)(=O)c1cccc(NC(=O)CSc2ncc(C(F)(F)F)cc2Cl)c1	-4	1	0.8	21	0	-13
